Measured values taken from ChEMBL document CHEMBL1145564, “Discovery of N-[(3R,5R)-1-azabicyclo[3.2.1]oct-3-yl]furo[2,3-c]pyridine-5-carboxamide as an agonist of the alpha7 nicotinic acetylcholine receptor: in vitro and in vivo activity” (Bioorg Med Chem Lett, 2008).

How the values were obtained:
[1] = target: Neuronal acetylcholine receptor subunit alpha-7 (Rattus norvegicus, UniProt Q05941); experiment: Displacement of [3H]MLA from alpha-7 nACh receptor in rat brain; type: tissue-based
Summary of the method: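 Rat brain homogenate binding with [3H]MLA; individual Ki values, mean ± SEM reported when more than 3 measurements.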

[2] = Apparent permeability from apical to basolateral side in dog MDCK cells; type: ADME, cell-based, Canis lupus familiaris
Summary of the method: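 MDCK monolayer permeability measured apical to basolateral, expressed as Papp (x10^-6 cm/s).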

[3] = Clearance in Sprague-Dawley rat at 5 mg/kg, po; type: ADME, organism-based; parameters: dose 5 mg/kg, route oral; settings: in vivo
Summary of the method: (§1)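 Sprague-Dawley rats given a single 5.0 mg/kg oral dose; pharmacokinetic parameters derived from plasma.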

[4] = system: Rattus norvegicus; experiment: Volume of distribution at steady state in Sprague-Dawley rat at 5 mg/kg, po; type: ADME, organism-based; parameters: dose 5 mg/kg, route oral; settings: in vivo; summary of the method: as §1
[5] = target: T1, Muscarinic acetylcholine receptor M2 (Homo sapiens) (UniProt P08172); experiment: Displacement of [3H]AF-DX384 from human muscarinic M2 receptor expressed in CHO cells at 10 uM; type: cell-based
T1 sequence (whole entry): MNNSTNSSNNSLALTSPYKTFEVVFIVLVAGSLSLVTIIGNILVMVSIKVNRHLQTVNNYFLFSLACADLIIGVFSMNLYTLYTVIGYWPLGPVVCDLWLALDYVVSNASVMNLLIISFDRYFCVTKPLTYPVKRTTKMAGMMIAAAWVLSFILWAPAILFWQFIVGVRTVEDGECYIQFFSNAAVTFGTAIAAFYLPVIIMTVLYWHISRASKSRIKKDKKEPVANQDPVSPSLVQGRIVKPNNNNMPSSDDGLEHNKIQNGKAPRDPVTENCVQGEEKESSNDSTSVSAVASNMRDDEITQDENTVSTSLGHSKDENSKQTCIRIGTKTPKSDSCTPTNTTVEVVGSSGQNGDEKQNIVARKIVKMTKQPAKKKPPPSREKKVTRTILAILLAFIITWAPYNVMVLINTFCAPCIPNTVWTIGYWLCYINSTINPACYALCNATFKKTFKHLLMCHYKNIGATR
Summary of the method: (§2)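 Human muscarinic receptors in transfected CHO cells; radioligands [3H]pirenzepine (M1), [3H]AF-DX 384 (M2), [3H]DAMP (M3); percent block at 10 µM.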

[6] = Ratio of drug level in brain to plasma in mouse at 10 mg/kg after 60 min; type: ADME, organism-based; parameters: dose 10 mg/kg
Summary of the method: (§3)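 Mouse brain uptake: brain and plasma concentrations after a 10 mg/kg dose, ratio taken at 5 and 60 min.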

[7] = system: Plasma; experiment: Fraction unbound in human plasma at 0.100 ug/mL; type: ADME, cell-free
Summary of the method: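 Human plasma protein binding as fraction unbound, measured at drug concentration 0.100 µg/mL.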

[8] = target: Muscarinic acetylcholine receptor M3 (Homo sapiens) (UniProt P20309); experiment: Displacement of [3H]DAMP from human muscarinic M3 receptor expressed in CHO cells at 10 uM; type: cell-based; summary of the method: as §2
[9] = Metabolic stability in human liver microsomes assessed as half life; type: ADME, Microsome
[10] = target: T2, 5-hydroxytryptamine receptor 3A (Rattus norvegicus, UniProt P35563); experiment: Binding affinity to rat 5HT3 receptor
T2 sequence (P35563 whole entry): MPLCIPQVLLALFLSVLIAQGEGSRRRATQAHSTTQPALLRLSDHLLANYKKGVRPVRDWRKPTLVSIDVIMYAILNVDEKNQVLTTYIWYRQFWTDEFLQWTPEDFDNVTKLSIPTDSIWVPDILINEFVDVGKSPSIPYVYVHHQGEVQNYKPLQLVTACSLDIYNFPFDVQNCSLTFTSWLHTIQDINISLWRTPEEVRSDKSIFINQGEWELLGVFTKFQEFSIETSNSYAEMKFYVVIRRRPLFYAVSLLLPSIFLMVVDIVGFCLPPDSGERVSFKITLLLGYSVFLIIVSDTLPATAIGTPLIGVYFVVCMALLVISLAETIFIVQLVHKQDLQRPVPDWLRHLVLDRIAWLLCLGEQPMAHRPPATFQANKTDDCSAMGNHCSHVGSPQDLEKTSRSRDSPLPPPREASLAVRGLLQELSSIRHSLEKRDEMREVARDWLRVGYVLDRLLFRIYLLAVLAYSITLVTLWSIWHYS

[11] = Half life in Sprague-Dawley rat at 5 mg/kg, po; type: ADME, organism-based; parameters: dose 5 mg/kg, route oral; settings: in vivo; summary of the method: as §1
[12] = target: Neuronal acetylcholine receptor; alpha4/beta2 (Rattus norvegicus) (UniProt P09483+P12390); experiment: Displacement of [3H][…] from alpha-4-beta-2 nACh receptor in rat brain at 1 uM; type: tissue-based
Summary of the method: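 Rat brain homogenate binding using [3H][…]; percent block at 1 µM.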

[13] = target: T3, Muscarinic acetylcholine receptor M1 (Homo sapiens) (UniProt P11229); experiment: Displacement of [3H]pirenzepine from human muscarinic M1 receptor expressed in CHO cells at 10 uM; type: cell-based; summary of the method: as §2
T3 sequence (whole entry): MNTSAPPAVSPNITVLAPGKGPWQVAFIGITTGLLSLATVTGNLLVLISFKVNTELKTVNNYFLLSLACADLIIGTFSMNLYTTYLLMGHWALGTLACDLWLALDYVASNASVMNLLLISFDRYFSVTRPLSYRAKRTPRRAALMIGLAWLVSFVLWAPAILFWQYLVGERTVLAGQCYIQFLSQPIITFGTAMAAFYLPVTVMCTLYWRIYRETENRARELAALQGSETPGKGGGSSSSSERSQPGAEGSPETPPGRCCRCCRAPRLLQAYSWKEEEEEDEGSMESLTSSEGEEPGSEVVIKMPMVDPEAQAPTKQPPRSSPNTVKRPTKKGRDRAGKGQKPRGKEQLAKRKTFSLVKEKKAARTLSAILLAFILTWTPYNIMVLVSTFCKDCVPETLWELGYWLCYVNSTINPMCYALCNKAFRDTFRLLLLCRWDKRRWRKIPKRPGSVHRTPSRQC

[14] = Ratio of drug level in brain to plasma in mouse at 10 mg/kg after 5 mins; type: ADME, organism-based; parameters: dose 10 mg/kg; summary of the method: as §3
[15] = system: Rattus norvegicus; experiment: Reversal of amphetamine-induced auditory gating deficit in iv dosed rat auditory sensory gating model; settings: read-out: MED
[16] = Cmax in dog ECG model; type: ADME, organism-based, Canis lupus familiaris; settings: in vivo
Summary of the method: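 Acute dog ECG cardiovascular safety study; no-observable-adverse-effect dose set, with Cmax measured at that dose.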

[17] = Metabolic stability in rat liver microsomes assessed as hepatic extraction ratio after 30 mins; type: ADME, Microsome
Summary of the method: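 Rat liver microsome incubation; stability reported as fraction of compound remaining after 30 min relative to t0 concentration.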

[18] = target: Neuronal acetylcholine receptor subunit alpha-7 (Homo sapiens, UniProt P36544); experiment: Agonist activity at alpha7-5HT3 chimera expressed in human SH-EP1 cells by FLIPR assay; type: functional, cell-based
Chain of Neuronal acetylcholine receptor subunit alpha-7 (Homo sapiens, UniProt P36544) (P36544 23-502 limits assumed): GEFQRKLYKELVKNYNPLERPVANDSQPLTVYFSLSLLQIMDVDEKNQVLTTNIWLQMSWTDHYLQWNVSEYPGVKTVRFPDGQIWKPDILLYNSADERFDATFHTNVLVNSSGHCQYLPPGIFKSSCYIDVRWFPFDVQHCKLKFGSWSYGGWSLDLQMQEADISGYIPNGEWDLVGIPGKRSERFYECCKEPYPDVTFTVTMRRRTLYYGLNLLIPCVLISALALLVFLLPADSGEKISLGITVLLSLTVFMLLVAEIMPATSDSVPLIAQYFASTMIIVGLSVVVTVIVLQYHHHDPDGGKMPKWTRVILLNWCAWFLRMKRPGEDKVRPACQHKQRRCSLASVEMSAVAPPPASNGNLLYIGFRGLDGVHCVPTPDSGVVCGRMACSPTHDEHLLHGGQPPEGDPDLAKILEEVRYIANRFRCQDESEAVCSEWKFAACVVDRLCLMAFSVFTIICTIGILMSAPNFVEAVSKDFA

Chain of Neuronal acetylcholine receptor subunit alpha-7 (Rattus norvegicus, UniProt Q05941) (Q05941 whole entry): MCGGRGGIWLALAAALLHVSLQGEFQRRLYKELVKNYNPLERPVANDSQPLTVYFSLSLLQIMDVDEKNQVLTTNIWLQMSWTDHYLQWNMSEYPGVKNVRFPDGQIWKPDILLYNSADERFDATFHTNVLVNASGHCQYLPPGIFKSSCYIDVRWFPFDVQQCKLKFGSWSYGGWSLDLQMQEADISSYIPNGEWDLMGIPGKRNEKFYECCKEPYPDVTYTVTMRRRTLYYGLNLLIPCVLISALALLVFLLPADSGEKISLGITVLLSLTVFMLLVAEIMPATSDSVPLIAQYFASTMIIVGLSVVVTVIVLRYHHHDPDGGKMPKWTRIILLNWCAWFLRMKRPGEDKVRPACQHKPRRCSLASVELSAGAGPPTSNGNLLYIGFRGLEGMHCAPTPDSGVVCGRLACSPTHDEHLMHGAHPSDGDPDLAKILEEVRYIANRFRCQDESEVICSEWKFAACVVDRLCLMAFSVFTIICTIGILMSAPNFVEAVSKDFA
Chain of Muscarinic acetylcholine receptor M3 (Homo sapiens) (P20309 whole entry, looked up): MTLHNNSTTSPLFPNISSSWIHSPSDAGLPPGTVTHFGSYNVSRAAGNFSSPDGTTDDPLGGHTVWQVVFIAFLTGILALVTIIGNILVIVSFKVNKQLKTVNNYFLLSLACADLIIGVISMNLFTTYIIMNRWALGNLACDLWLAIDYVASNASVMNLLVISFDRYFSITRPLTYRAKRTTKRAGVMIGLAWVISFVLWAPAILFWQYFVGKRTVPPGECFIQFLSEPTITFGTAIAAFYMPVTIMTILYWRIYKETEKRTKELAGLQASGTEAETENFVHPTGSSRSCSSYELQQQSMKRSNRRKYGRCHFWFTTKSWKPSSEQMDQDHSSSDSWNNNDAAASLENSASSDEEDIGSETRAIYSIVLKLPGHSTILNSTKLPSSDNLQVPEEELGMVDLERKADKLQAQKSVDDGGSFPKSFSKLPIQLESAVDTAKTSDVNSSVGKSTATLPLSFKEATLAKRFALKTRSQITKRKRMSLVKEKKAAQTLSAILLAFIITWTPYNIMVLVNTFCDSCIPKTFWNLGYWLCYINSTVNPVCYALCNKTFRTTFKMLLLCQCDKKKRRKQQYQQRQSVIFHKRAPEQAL

With `O=C(N[C@H]1CN2CCC1CC2)c1cc2ccoc2cn1` [PHA-543613] as the compound, how does the Ki [1] read?
Its Ki is 9 nM.

What about the Papp A→B [2] of the same compound?
The Papp A→B was 34 ×10⁻⁶ cm/s.

And the CL/F [3]?
The CL/F was 33 mL/min/kg.

What about the Vdss [4] of the same compound?
Its Vdss is 1.8 L/kg.

What about the Activity [5] of the same compound?
Its Activity is 23%.

And the Kp at 1 h [6]?
Its Kp at 1 h is 1.5.

And the fraction unbound [7]?
Its fraction unbound is 0.83.

What about the Activity [8] of the same compound?
Its Activity is 33%.

And the half-life [9]?
The half-life was > 120 min.

What about the Ki [10] of the same compound?
Its Ki is 630 nM.

What about the half-life [11] of the same compound?
Its half-life is 36 min.

What about the Activity [12] of the same compound?
Its Activity is 13%.

What about the Activity [13] of the same compound?
Its Activity is 16%.

What about the Kp at 5 min [14] of the same compound?
The Kp at 5 min was 1.5.

And the minimal effective dose [15]?
Its minimal effective dose is 0.24 mg/kg.

And the Cmax [16]?
The Cmax was 3.8 µM.

For `O=C(N[C@@H]1C[C@H]2CCN(C2)C1)c1cc2cccn2cn1`, which hepatic extraction ratio at 0.5 h [17] is on record?
Its hepatic extraction ratio at 0.5 h is 0.86.

What about the Ki [1] of the same compound?
The Ki was 14 nM.

What about the EC50 [18] of the same compound?
Its EC50 is 129 nM.

Which hepatic extraction ratio at 0.5 h [17] does the source give for `O=C(N[C@@H]1C[C@H]2CCN(C2)C1)c1ccc2c(c1)OCCO2` here?
The hepatic extraction ratio at 0.5 h was 0.74.

And the Ki [1]?
The Ki was 29 nM.

What about the EC50 [18] of the same compound?
The EC50 was 430 nM.

Which hepatic extraction ratio at 0.5 h [17] does the source give for `O=C(N[C@H]1CN2CCC1CC2)c1ccc(Cl)cc1` [PNU-282987] here?
Its hepatic extraction ratio at 0.5 h is < 0.27.

And the EC50 [18]?
The EC50 was 128 nM.
